Test results taken from ChEMBL document CHEMBL1140313, “Potent inhibitors of subgenomic hepatitis C virus RNA replication through optimization of indole-N-acetamide allosteric inhibitors of the viral NS5B polymerase” (J Med Chem, 2005).

Key:
[1] = target: RNA-directed RNA polymerase (Hepacivirus hominis, UniProt O39930); experiment: Inhibitory activity against hepatitis C virus NS5B polymerase enzyme; Range=6-9 nM
In short: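 Purified ΔC55 NS5B polymerase assayed with heterogenic template RNA. IC50 values come from a single experiment or are arithmetic means of multiple experiments, as footnoted; some were measured in duplicate.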

Huh-7 [2] = experiment: Effective concentration required to inhibit replication of subgenomic HCV RNA in HUH-7 cells in the presence of 10% fetal calf serum; type: functional, cell-based; conditions: Homo sapiens
In short: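 Subgenomic HCV replicon in HUH-7 cells, run in medium with 10% fetal calf serum (a modification of Bartenschlager's method). EC50 was determined only for compounds giving >50% inhibition in an initial screen at a fixed 5 μM. Values are the arithmetic mean ± half-range or standard error of at least two independent determinations, or from a single experiment where noted.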

Huh-7 [3] = experiment: Effective concentration required to inhibit replication of subgenomic HCV RNA in HUH-7 cells in the presence of 50% normal human serum; type: functional, cell-based
In short: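 Subgenomic HCV replicon in HUH-7 cells run under high-serum conditions with 50% normal human serum in place of 10% fetal calf serum. EC50 values are the arithmetic mean ± half-range or standard error of at least two independent determinations.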

[4] = Plasma clearance in dod; type: ADME, organism-based, Canis lupus familiaris; conditions: dog, read-out: Clp
In short: (§1)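 Sprague-Dawley rats and male beagle dogs, dosed as trifluoroacetate salts (mg/kg; n = 3, some n = 2). Rat vehicle: iv 20% DMSO/[…] with po PEG-400, or iv 20% DMSO/80% saline with po 50% PEG-400/50% H2O. Dog vehicle: iv 20% DMSO/40% PEG-400/40% H2O, po PEG-400. Plasma levels measured by HPLC–MS/MS; noncompartmental analysis; terminal half-life from iv.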

[5] = Plasma clearance in rat; type: ADME, organism-based; conditions: read-out: Clp; in short: as §1
[6] = Plasma clearance after intravenous administration of 1 mg/kg in dog; type: ADME, organism-based, Canis lupus familiaris; design: dose 1 mg/kg, route intravenous; conditions: read-out: Clp; in short: as §1
[7] = Plasma half life following 1 mg/kg iv administration in dog; type: ADME, organism-based, Canis lupus familiaris; design: dose 1 mg/kg, route intravenous; in short: as §1
[8] = Plasma half life following 3 mg/kg iv administration in rat; type: ADME, organism-based; design: dose 3 mg/kg, route intravenous; in short: as §1
[9] = Oral bioavailability in dog at a dose of 2 mg/kg; type: ADME, organism-based, Canis lupus familiaris; conditions: in vivo; in short: as §1
[10] = Oral bioavailability in rat (dose 3 mg/kg); type: ADME, organism-based; conditions: in vivo; in short: as §1

Chain of RNA-directed RNA polymerase (O39930 whole entry): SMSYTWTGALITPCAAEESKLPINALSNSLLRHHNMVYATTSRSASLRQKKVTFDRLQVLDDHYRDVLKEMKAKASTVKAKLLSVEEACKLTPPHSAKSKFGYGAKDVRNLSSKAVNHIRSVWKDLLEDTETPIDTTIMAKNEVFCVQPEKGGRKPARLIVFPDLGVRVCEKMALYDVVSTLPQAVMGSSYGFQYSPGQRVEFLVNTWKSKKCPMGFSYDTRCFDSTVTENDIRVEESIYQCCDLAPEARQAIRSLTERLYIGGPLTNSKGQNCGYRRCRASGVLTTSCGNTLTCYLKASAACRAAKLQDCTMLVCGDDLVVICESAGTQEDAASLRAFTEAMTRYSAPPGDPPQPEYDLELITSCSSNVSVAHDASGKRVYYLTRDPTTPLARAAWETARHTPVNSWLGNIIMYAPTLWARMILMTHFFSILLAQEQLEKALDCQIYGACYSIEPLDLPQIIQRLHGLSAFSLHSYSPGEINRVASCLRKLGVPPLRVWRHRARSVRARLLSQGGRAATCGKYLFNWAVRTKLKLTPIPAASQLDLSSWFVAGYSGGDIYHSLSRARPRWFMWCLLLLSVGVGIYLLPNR

- IC50 [1]: 9 nM
- EC50 (Huh-7 [2]): 127 nM
- clearance [4]: 9 mL/min/kg
- clearance [5]: 44 mL/min/kg
- clearance [6]: 9 mL/min/kg
- half-life [7]: 5 h
- half-life [8]: 3.1 h
- bioavailability [9]: 51%
- bioavailability [10]: 10%
Compound: CCN(CC)C1CCN(C(=O)Cn2c(-c3ccc(Cl)cc3)c(C3CCCCC3)c3ccc(C(=O)O)cc32)CC1
- EC50 (Huh-7 [3]): 454 nM
